Published values of several laboratories.
Lines come from different studies, so protocols differ.
Target: Homeodomain-interacting protein kinase 2 (HIPK2, Homo sapiens, UniProt Q9H2X6)
Read-out: enzyme activity
Action: inhibitor

With CC(C)(C)C(=O)c1sc(NC2CCCCC2)nc1N the remaining activity was 79% (10 µM).
Cc1cnc(NC2CCOCC2)nc1-n1cnc(C(=O)NC(CN)c2cc(F)cc(Cl)c2)c1 (stereo not shown) has a remaining activity of 92% (radiometric; 1 µM).
With Oc1cccc(-c2nc(N3CCOCC3)c3oc4ncccc4c3n2)c1 the remaining activity was 18% (10 µM).
For CCCOc1ccc(OC)c(F)c1C(=O)c1ccc(C(=O)N[C@@H]2CNC[C@H]2NC(=O)c2ccc3[nH]ncc3c2)cc1, the remaining activity was 94% (10 µM).
The remaining activity of Cc1ccc(C(=O)Nc2ccc(CN3CCN(C)CC3)c(C(F)(F)F)c2)cc1C#Cc1cnc2cccnn12 is reported as 100% (23.5 nM).
With O=C(Nc1cnn(-c2csc(C(=O)NC3COC3)c2)c1)Nc1c(F)cccc1Cl the remaining activity was 92.6% (5 µM).
The remaining activity of Cn1c(=O)n(-c2ccc(C(C)(C)C#N)cc2)c2c3cc(-c4cnc5ccccc5c4)ccc3ncc21 is reported as 101% (10 µM).
O=C(O)c1ccc2c(c1)nc(Nc1ccc(Cl)cc1)c1ncncc12 gave a remaining activity of -2% (radiometric; 1 µM).
For O=C(Nc1cnn(-c2csc(C(=O)NC3COC3)c2)c1)Nc1ccccc1Cl, the remaining activity was 102% (5 µM).
O=C(O)c1ccc2c(c1)nc(NCCc1cccc(F)c1)c1ncncc12 gave a remaining activity of 6% (radiometric; 1 µM).
With CC(C)(C)c1nc2c(s1)c1nc(N)ncc1c1ccc(NS(=O)(=O)c3c(F)cccc3F)c(F)c12 the remaining activity was 80% (radiometric; 1 µM).
The remaining activity of O=C(O)c1ccc2c(c1)nc(Nc1ccccc1)c1ncncc12 is reported as 2% (radiometric; 1 µM).
With Nc1nc(Nc2ccccc2)sc1C(=O)c1c(F)cccc1F the remaining activity was 16% (10 µM).
